In ChEMBL document CHEMBL1149790, “Synthesis of some novel thiourea derivatives obtained from 5-[(4-aminophenoxy)methyl]-4-alkyl/aryl-2,4-dihydro-3H-1,2,4-triazole-3-thiones and evaluation as antiviral/anti-HIV and anti-tuberculosis agents” (Eur J Med Chem, 2008):

What was measured:
[1] = system: Vesicular stomatitis virus; test: Antiviral activity against in Vesicular stomatitis virus in human HEL cells assessed as reduction of virus-induced cytopathogenicity; format: functional
Procedure, shortened: (§1)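 Confluent cell monolayers (E6SM, HEL, HeLa or Vero, per line) inoculated with 100 CCID50 virus; 1 h adsorption, residual virus removed, then incubated with compound at 400, 200, 100 … µg/ml. Cytopathicity scored once complete in untreated virus controls; MIC = concentration inhibiting virus-induced cytopathicity.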

[2] = system: Vesicular stomatitis virus; test: Antiviral activity against in Vesicular stomatitis virus in human E6SM cells assessed as reduction of virus-induced cytopathogenicity; format: functional; procedure, shortened: as §1
Punta Toro virus = test: Antiviral activity against Punta Toro virus in african green monkey Vero cells assessed as reduction of virus-induced cytopathogenicity; format: functional; procedure, shortened: as §1
Human alphaherpesvirus 2 [3] = test: Antiviral activity against HSV2 G in human HEL cells assessed as reduction of virus-induced cytopathogenicity; format: functional; conditions: Human alphaherpesvirus 2, G; procedure, shortened: as §1
Human respirovirus 3 = test: Antiviral activity against Parainfluenza 3 virus in african green monkey Vero cells assessed as reduction of virus-induced cytopathogenicity; format: functional; procedure, shortened: as §1
[4] = system: Human immunodeficiency virus 1; test: Antiviral activity against HIV1 3B in human MT4 cells assessed as protection against virus-induced cytopathogenicity by MTT assay; format: functional, organism-based; set-up: Activity: concentration or dose not given beside the values; conditions: for IC50: Human immunodeficiency virus 1, 3B, MT4
Procedure, shortened: (§2)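 MT-4 cells at 6 × 10⁵ cells/ml infected with HIV-1 IIIB or HIV-2 ROD at 100–300 CCID50; compounds in serial five-fold dilutions, triplicate mock- and virus-infected wells. MTT viability read at 540 and 690 nm after 5 days, median OD of three wells; EC50 = 50% protection from viral cytopathic effect.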

[5] = system: Respiratory syncytial virus; test: Antiviral activity against respiratory syncytial virus in human HeLa cells assessed as inhibition of virus-induced cytopathogenicity; format: functional; procedure, shortened: as §1
Human alphaherpesvirus 1 [6] = test: Antiviral activity against HSV1 KOS in human HEL cells assessed as reduction of virus-induced cytopathogenicity; format: functional; conditions: Human alphaherpesvirus 1, KOS; procedure, shortened: as §1
Human alphaherpesvirus 1 [7] = test: Antiviral activity against thymidine kinase deficient and acyclovir resistant HSV1 KOS in human E6SM cells assessed as reduction of virus-induced cytopathogenicity; format: functional; conditions: Human alphaherpesvirus 1, KOS; procedure, shortened: as §1
Coxsackievirus B4 [8] = test: Antiviral activity against Coxsackie virus B4 in african green monkey Vero cells assessed as reduction of virus-induced cytopathogenicity; format: functional; conditions: Enterovirus B; procedure, shortened: as §1
[9] = system: Mammalian orthoreovirus 1; test: Antiviral activity against Reo virus 1 in african green monkey Vero cells assessed as reduction of virus-induced cytopathogenicity; format: functional; procedure, shortened: as §1
[10] = Cytotoxicity against human HeLa cells; format: cell-based
Procedure, shortened: (§3)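 Uninfected cell cultures exposed to test compounds alongside antiviral assays; minimum cytotoxic concentration (MCC) = concentration causing a microscopically detectable alteration of cell morphology.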

Human alphaherpesvirus 2 [11] = test: Antiviral activity against HSV2 G in human E6SM cells assessed as reduction of virus-induced cytopathogenicity; format: functional; conditions: Human alphaherpesvirus 2, G; procedure, shortened: as §1
[12] = Cytotoxicity against human HEL cells assessed as alteration of cell morphology; format: cell-based; procedure, shortened: as §3
[13] = Cytotoxicity against human MT4 cells by MTT assay; format: cell-based
Procedure, shortened: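 Mock-infected MT-4 cells (6 × 10⁵ cells/ml) with serial five-fold compound dilutions in triplicate; MTT reduction read at 540 and 690 nm after 5 days, median OD of three wells; CC50 = concentration reducing OD540 of mock-infected control by 50%.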

Human alphaherpesvirus 1 [14] = test: Antiviral activity against thymidine kinase deficient and acyclovir resistant HSV1 KOS in human HEL cells assessed as reduction of virus-induced cytopathogenicity; format: functional; conditions: Human alphaherpesvirus 1, KOS; procedure, shortened: as §1
[15] = system: Human immunodeficiency virus 2; test: Antiviral activity against HIV2 ROD in human MT4 cells assessed as protection against virus-induced cytopathogenicity by MTT assay; format: functional, organism-based; set-up: Activity: concentration or dose not given beside the values; conditions: for IC50: Human immunodeficiency virus 2, ROD, MT4; procedure, shortened: as §2
[16] = Cytotoxicity against human E6SM cells; format: cell-based; conditions: E6SM cells; procedure, shortened: as §3
[17] = system: Vesicular stomatitis virus; test: Antiviral activity against vesicular stomatitis virus in human HeLa cells assessed as inhibition of virus-induced cytopathogenicity; format: functional; procedure, shortened: as §1
Sindbis virus = test: Antiviral activity against Sindbis virus in african green monkey Vero cells assessed as reduction of virus-induced cytopathogenicity; format: functional; procedure, shortened: as §1
Coxsackievirus B4 [18] = test: Antiviral activity against Coxsackie virus B4 in human HeLa cells assessed as inhibition of virus-induced cytopathogenicity; format: functional; conditions: Enterovirus B; procedure, shortened: as §1
Vero = test: Cytotoxicity against african green monkey Vero cells; format: cell-based; conditions: chlorocebus sabaeus; procedure, shortened: as §3
Human alphaherpesvirus 1 [19] = test: Antiviral activity against HSV1 KOS in human E6SM cells assessed as reduction of virus-induced cytopathogenicity; format: functional; conditions: Human alphaherpesvirus 1, KOS; procedure, shortened: as §1

C=CCNC(=S)Nc1ccc(-c2nnc(SCc3ccc(Cl)cc3Cl)n2-c2ccccc2)cc1
>= 16 ug ml-1: Activity (Vero)
1.5%: Activity [4]
> 16 µg/mL: MIC [1] | MIC [2] | MIC (Punta Toro virus) | MIC (Human alphaherpesvirus 2 [3]) | MIC (Human respirovirus 3) | MIC [5] | MIC (Human alphaherpesvirus 1 [6]) | MIC (Human alphaherpesvirus 1 [7]) | MIC (Coxsackievirus B4 [8]) | MIC [9] | MIC (Human alphaherpesvirus 2 [11]) | MIC (Human alphaherpesvirus 1 [14]) | MIC [17] | MIC (Sindbis virus) | MIC (Coxsackievirus B4 [18]) | MIC (Human alphaherpesvirus 1 [19])
80 µg/mL: MCC [10]
0%: Activity [15]
> 65.3 µg/mL: IC50 [4] | IC50 [15]
65.3 µg/mL: CC50 [13]
≥ 16 µg/mL: MCC [12] | MCC [16]

CCCCCCNC(=S)Nc1ccc(-c2n[nH]c(=S)n2CC)cc1
21%: Activity [4]
3%: Activity [15]
2.58 µg/mL: CC50 [13]
> 80 µg/mL: MIC [1] | MIC [2] | MIC (Punta Toro virus) | MIC (Human alphaherpesvirus 2 [3]) | MIC (Human respirovirus 3) | MIC (Human alphaherpesvirus 1 [6]) | MIC (Human alphaherpesvirus 1 [7]) | MIC (Coxsackievirus B4 [8]) | MIC [9] | MIC (Human alphaherpesvirus 2 [11]) | MIC (Human alphaherpesvirus 1 [14]) | MIC (Sindbis virus) | MIC (Human alphaherpesvirus 1 [19])
400 µg/mL: MCC [12] | MCC [16] | Activity (Vero)
> 2.58 µg/mL: IC50 [4] | IC50 [15]
≥ 400 µg/mL: MCC [10]
> 400 µg/mL: MIC [5] | MIC [17] | MIC (Coxsackievirus B4 [18])

C=CCNC(=S)Nc1ccc(-c2n[nH]c(=S)n2CCc2ccccc2)cc1
400 µg/mL: MCC [10] | MCC [12] | MCC [16]
>= 80 ug ml-1: Activity (Vero)
9%: Activity [4]
13 µg/mL: CC50 [13]
> 80 µg/mL: MIC [1] | MIC [2] | MIC (Punta Toro virus) | MIC (Human alphaherpesvirus 2 [3]) | MIC (Human respirovirus 3) | MIC [5] | MIC (Human alphaherpesvirus 1 [6]) | MIC (Human alphaherpesvirus 1 [7]) | MIC (Coxsackievirus B4 [8]) | MIC [9] | MIC (Human alphaherpesvirus 2 [11]) | MIC (Human alphaherpesvirus 1 [14]) | MIC [17] | MIC (Sindbis virus) | MIC (Coxsackievirus B4 [18]) | MIC (Human alphaherpesvirus 1 [19])
> 13 µg/mL: IC50 [4] | IC50 [15]
0%: Activity [15]

CCNC(=S)Nc1ccc(-c2n[nH]c(=S)n2-c2ccccc2)cc1
>= 80 ug ml-1: Activity (Vero)
91.3 µg/mL: CC50 [13]
> 80 µg/mL: MIC (Punta Toro virus) | MIC (Human respirovirus 3) | MIC [5] | MIC (Coxsackievirus B4 [8]) | MIC [9] | MIC [17] | MIC (Sindbis virus) | MIC (Coxsackievirus B4 [18])
> 91.3 µg/mL: IC50 [4] | IC50 [15]
3%: Activity [15]
> 3.2 µg/mL: MIC [1] | MIC [2] | MIC (Human alphaherpesvirus 2 [3]) | MIC (Human alphaherpesvirus 1 [6]) | MIC (Human alphaherpesvirus 1 [7]) | MIC (Human alphaherpesvirus 2 [11]) | MIC (Human alphaherpesvirus 1 [14]) | MIC (Human alphaherpesvirus 1 [19])
≥ 3.2 µg/mL: MCC [12] | MCC [16]
≥ 80 µg/mL: MCC [10]
5.5%: Activity [4]

C=CCn1c(-c2ccc(NC(=S)NC)cc2)n[nH]c1=S
80.9 µg/mL: CC50 [13]
240 µg/mL: MIC (Human alphaherpesvirus 2 [3]) | MIC (Human alphaherpesvirus 1 [6]) | MIC (Human alphaherpesvirus 1 [7]) | MIC (Human alphaherpesvirus 2 [11]) | MIC (Human alphaherpesvirus 1 [14]) | MIC (Human alphaherpesvirus 1 [19])
> 80.9 µg/mL: IC50 [4] | IC50 [15]
9%: Activity [4]
>= 80 ug ml-1: Activity (Vero)
400 µg/mL: MCC [10] | MCC [12] | MCC [16]
> 80 µg/mL: MIC [1] | MIC [2] | MIC (Punta Toro virus) | MIC (Human respirovirus 3) | MIC [5] | MIC (Coxsackievirus B4 [8]) | MIC [9] | MIC [17] | MIC (Sindbis virus) | MIC (Coxsackievirus B4 [18])
0%: Activity [15]

C=CCNC(=S)Nc1ccc(-c2nnc(SCc3ccc(Cl)cc3Cl)n2C)cc1
80 µg/mL: MCC [12] | MCC [16] | Activity (Vero)
0.5%: Activity [4]
> 116 µg/mL: IC50 [4] | IC50 [15]
5%: Activity [15]
> 16 µg/mL: MIC [1] | MIC [2] | MIC (Punta Toro virus) | MIC (Human alphaherpesvirus 2 [3]) | MIC (Human respirovirus 3) | MIC (Human alphaherpesvirus 1 [6]) | MIC (Human alphaherpesvirus 1 [7]) | MIC (Coxsackievirus B4 [8]) | MIC [9] | MIC (Human alphaherpesvirus 2 [11]) | MIC (Human alphaherpesvirus 1 [14]) | MIC (Sindbis virus) | MIC (Human alphaherpesvirus 1 [19])
400 µg/mL: MCC [10]
116 µg/mL: CC50 [13]
> 80 µg/mL: MIC [5] | MIC [17] | MIC (Coxsackievirus B4 [18])

CNC(=S)Nc1ccc(-c2nnc(SCc3ccccc3)n2C)cc1
6%: Activity [15]
≥ 16 µg/mL: MCC [12] | MCC [16]
80 µg/mL: MCC [10] | Activity (Vero)
> 16 µg/mL: MIC [1] | MIC [2] | MIC (Punta Toro virus) | MIC (Human alphaherpesvirus 2 [3]) | MIC (Human respirovirus 3) | MIC [5] | MIC (Human alphaherpesvirus 1 [6]) | MIC (Human alphaherpesvirus 1 [7]) | MIC (Coxsackievirus B4 [8]) | MIC [9] | MIC (Human alphaherpesvirus 2 [11]) | MIC (Human alphaherpesvirus 1 [14]) | MIC [17] | MIC (Sindbis virus) | MIC (Coxsackievirus B4 [18]) | MIC (Human alphaherpesvirus 1 [19])
2.5%: Activity [4]
> 75.4 µg/mL: IC50 [4] | IC50 [15]
75.4 µg/mL: CC50 [13]
